Test results reported in ChEMBL document CHEMBL1155482, “Synthesis, anticancer activity and apoptosis inducing ability of anthranilamide-PBD conjugates” (2010).
Active and inactive are the calls of the source. The rule behind the calls is not given here.

Assays:
[1] = system: KB; assay: Cytotoxicity against human KB cells after 48 hrs by SRB assay; format: functional
Outline: (§1)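 Sulforhodamine B assay estimating cell density from cellular protein content, run on human cancer lines of lung, breast, oral, colon, cervix, ovary and prostate origin, with GI50 values derived.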

[2] = system: MCF7; assay: Cytotoxicity against human MCF7 cells after 48 hrs by SRB assay; format: functional; settings: MCF7, 48 h; outline: as §1
[3] = system: SiHa; assay: Cytotoxicity against human SiHa cells after 48 hrs by SRB assay; format: functional; outline: as §1
[4] = system: COLO 205; assay: Cytotoxicity against human COLO205 cells after 48 hrs by SRB assay; format: functional; settings: COLO 205, 48 h; outline: as §1
[5] = biological target: T1, Type II restriction enzyme BamHI (Bacillus amyloliquefaciens) (UniProt P23940); assay: Inhibition of Bacillus amyloliquifaction Bam H1-mediated restriction digestion of pBR322 at 4 uM by RED 100 assay
T1 sequence (whole entry): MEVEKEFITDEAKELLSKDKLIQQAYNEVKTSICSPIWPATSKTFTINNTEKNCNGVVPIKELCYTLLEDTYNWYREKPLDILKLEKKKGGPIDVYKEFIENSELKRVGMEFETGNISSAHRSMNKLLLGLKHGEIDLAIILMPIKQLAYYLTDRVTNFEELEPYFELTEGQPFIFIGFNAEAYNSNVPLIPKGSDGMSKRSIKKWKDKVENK
Outline: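 Restriction enzyme digestion (RED 100) of vector DNA by BamHI after exposure to compound at 2, 4, 8, 16 and 32 micromolar, with controls of vector cut without compound and uncut vector DNA.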

[6] = system: A-375; assay: Cell cycle arrest in human A375 cells assessed as accumulation at S phase at 1 uM by FACS analysis; format: functional
Outline: (§2)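 A375 cells were exposed to compound for 24 h, and cell cycle distribution was measured by FACS. The sub-G1 peak (labelled G0) was scored as the apoptotic cell percentage and compared with untreated control cells.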

[7] = system: A549; assay: Cytotoxicity against human A549 cells after 48 hrs by SRB assay; format: functional; settings: A549, 48 h; outline: as §1
[8] = system: A-375; assay: Induction of apoptosis in human A375 cells assessed as caspase 3 activation at 1 uM after 24 hrs by fluorimetry; format: functional, cell-based
Outline: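 Caspase-3 activity in treated A375 cells was measured by fluorimetry relative to untreated cells.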

[9] = system: A-375; assay: Cell cycle arrest in human A375 cells assessed as accumulation at G0/G1 phase at 1 uM by FACS analysis; format: functional; outline: as §2
[10] = system: HOP-62; assay: Cytotoxicity against human HOP62 cells after 48 hrs by SRB assay; format: functional; settings: HOP-62, 48 h; outline: as §1
[11] = system: PC-3; assay: Cytotoxicity against human PC3 cells after 48 hrs by SRB assay; format: functional; settings: PC-3, 48 h; outline: as §1
[12] = system: A-375; assay: Induction of apoptosis in human A375 cells assessed as p53 protein expression at 1 uM after 24 hrs by Western blotting; format: functional, cell-based
Outline: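 A375 cells were treated for 24 h, and lysates were probed for p53 by western blot with a p53-specific antibody. Untreated cells served as control and β-actin as loading control.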

[13] = system: A-375; assay: Induction of apoptosis in human A375 cells assessed as cells in dub G1 phase at 1 uM after 24 hrs by FACS analysis; format: functional; outline: as §2
[14] = Cytotoxicity against human DWD cells after 48 hrs by SRB assay; format: functional; outline: as §1
[15] = system: ZR-75-1; assay: Cytotoxicity against human ZR-75-1 cells after 48 hrs by SRB assay; format: functional; settings: ZR-75-1, 48 h; outline: as §1
[16] = Cytotoxicity against human Gurav cells after 48 hrs by SRB assay; format: functional; outline: as §1
[17] = system: A2780; assay: Cytotoxicity against human A2780 cells after 48 hrs by SRB assay; format: functional; settings: A2780, 48 h; outline: as §1
[18] = system: A-375; assay: Cell cycle arrest in human A375 cells assessed as accumulation at G2/M phase at 1 uM by FACS analysis; format: functional; outline: as §2
[19] = system: A-375; assay: Antitumor activity against human A375 cells assessed as cell viability at 1 uM after 24 hrs by MTT assay; format: functional, cell-based

Q: Which GI50 [1] does the source give for COc1cc2c(cc1OCCCCCN1CCN(C(=O)c3ccccc3NCc3ccc4ccccc4c3)CC1)N=C[C@@H]1CCCN1C2=O here?
A: Its GI50 is 130 nM.

Q: And the GI50 [2]?
A: The GI50 was 130 nM.

Q: And the GI50 [3]?
A: The GI50 was 150 nM.

Q: And the GI50 [4]?
A: Its GI50 is 150 nM.

Q: And the inhibition [5]?
A: Its inhibition is “Active”.

Q: What about the Activity [6] of the same compound?
A: Its Activity is 7.09%.

Q: What about the GI50 [7] of the same compound?
A: Its GI50 is 170 nM.

Q: And the Activity [8]?
A: The Activity was “Active”.

Q: And the Activity [9]?
A: Its Activity is 91.94%.

Q: What about the GI50 [10] of the same compound?
A: Its GI50 is 1800 nM.

Q: What about the GI50 [11] of the same compound?
A: Its GI50 is 140 nM.

Q: What about the Activity [12] of the same compound?
A: The Activity was “Active”.

Q: What about the Activity [13] of the same compound?
A: The Activity was 7.333%.

Q: And the GI50 [14]?
A: Its GI50 is 130 nM.

Q: And the GI50 [15]?
A: The GI50 was 150 nM.

Q: What about the GI50 [16] of the same compound?
A: The GI50 was 140 nM.

Q: What about the GI50 [17] of the same compound?
A: Its GI50 is 140 nM.

Q: And the Activity [18]?
A: The Activity was 1.97%.

Q: And the Activity [19]?
A: Its Activity is “Active”.

Q: For COc1cc2c(cc1OCCCCCCN1CCN(C(=O)c3ccccc3NCc3ccc4ccccc4c3)CC1)N=C[C@@H]1CCCN1C2=O, which GI50 [1] is on record?
A: The GI50 was 150 nM.

Q: And the GI50 [2]?
A: Its GI50 is 140 nM.

Q: And the GI50 [3]?
A: The GI50 was 150 nM.

Q: And the GI50 [4]?
A: The GI50 was 180 nM.

Q: What about the GI50 [7] of the same compound?
A: Its GI50 is 170 nM.

Q: And the GI50 [10]?
A: The GI50 was 1900 nM.

Q: And the GI50 [11]?
A: Its GI50 is 150 nM.

Q: What about the GI50 [14] of the same compound?
A: Its GI50 is 160 nM.

Q: What about the GI50 [15] of the same compound?
A: Its GI50 is 160 nM.

Q: What about the GI50 [16] of the same compound?
A: Its GI50 is 170 nM.

Q: What about the GI50 [17] of the same compound?
A: Its GI50 is 190 nM.

Q: Which results are given for COc1cc2c(cc1OCCCN1CCN(C(=O)c3ccccc3NCc3cc(OC)c(OC)c(OC)c3)CC1)N=C[C@@H]1CCCN1C2=O?
A: GI50 [1]: 150 nM; GI50 [2]: 140 nM; GI50 [3]: 170 nM; GI50 [4]: 170 nM; GI50 [7]: 2000 nM; GI50 [10]: 2100 nM; GI50 [11]: 160 nM; GI50 [14]: 150 nM; GI50 [15]: 170 nM; GI50 [16]: 170 nM; GI50 [17]: 180 nM

Q: Which GI50 [1] does the source give for COc1cc2c(cc1OCCCCCN1CCN(C(=O)c3ccccc3NCc3cc(OC)c(OC)c(OC)c3)CC1)N=C[C@@H]1CCCN1C2=O here?
A: The GI50 was 140 nM.

Q: What about the GI50 [2] of the same compound?
A: Its GI50 is 140 nM.

Q: What about the GI50 [3] of the same compound?
A: Its GI50 is 170 nM.

Q: What about the GI50 [4] of the same compound?
A: Its GI50 is 2200 nM.

Q: What about the GI50 [7] of the same compound?
A: Its GI50 is 1900 nM.

Q: And the GI50 [10]?
A: Its GI50 is 1900 nM.

Q: What about the GI50 [11] of the same compound?
A: The GI50 was 140 nM.

Q: And the GI50 [14]?
A: The GI50 was 140 nM.

Q: And the GI50 [15]?
A: The GI50 was 160 nM.

Q: And the GI50 [16]?
A: The GI50 was 160 nM.

Q: And the GI50 [17]?
A: Its GI50 is 160 nM.

Q: What does the source list for COc1cc2c(cc1OCCCCCN1CCN(C(=O)c3ccccc3NCc3ccncc3)CC1)N=C[C@@H]1CCCN1C2=O?
A: GI50 [1]: 150 nM; GI50 [2]: 160 nM; GI50 [3]: 1800 nM; GI50 [4]: 25000 nM; GI50 [7]: 2000 nM; GI50 [10]: 2300 nM; GI50 [11]: 170 nM; GI50 [14]: 150 nM; GI50 [15]: 2000 nM; GI50 [16]: 170 nM; GI50 [17]: 170 nM

Q: For COc1cc2c(cc1OCCCCCN1CCN(C(=O)c3cc(Cl)ccc3NCc3ccc4ccccc4c3)CC1)N=C[C@@H]1CCCN1C2=O, which GI50 [1] is on record?
A: Its GI50 is 140 nM.

Q: And the GI50 [2]?
A: Its GI50 is 140 nM.

Q: And the GI50 [3]?
A: The GI50 was 1800 nM.

Q: What about the GI50 [4] of the same compound?
A: The GI50 was 29000 nM.

Q: What about the GI50 [7] of the same compound?
A: The GI50 was 2000 nM.

Q: What about the GI50 [10] of the same compound?
A: The GI50 was 2000 nM.

Q: What about the GI50 [11] of the same compound?
A: Its GI50 is 170 nM.

Q: And the GI50 [14]?
A: Its GI50 is 170 nM.

Q: What about the GI50 [15] of the same compound?
A: The GI50 was 180 nM.

Q: What about the GI50 [16] of the same compound?
A: Its GI50 is 170 nM.

Q: And the GI50 [17]?
A: Its GI50 is 180 nM.

Q: For COc1cc2c(cc1O)N=C[C@@H]1CCCN1C2=O, which GI50 [1] is on record?
A: Its GI50 is 170 nM.

Q: And the GI50 [2]?
A: The GI50 was 170 nM.

Q: What about the GI50 [3] of the same compound?
A: The GI50 was 170 nM.

Q: And the GI50 [4]?
A: The GI50 was 110 nM.

Q: What about the Activity [6] of the same compound?
A: Its Activity is 23.08%.

Q: What about the GI50 [7] of the same compound?
A: Its GI50 is 160 nM.

Q: And the Activity [8]?
A: The Activity was “Active”.

Q: And the Activity [9]?
A: Its Activity is 67.67%.

Q: And the GI50 [10]?
A: Its GI50 is 150 nM.

Q: What about the GI50 [11] of the same compound?
A: The GI50 was 200 nM.

Q: And the Activity [13]?
A: The Activity was 2.683%.

Q: What about the GI50 [16] of the same compound?
A: Its GI50 is 160 nM.

Q: What about the GI50 [17] of the same compound?
A: The GI50 was 140 nM.

Q: And the Activity [18]?
A: Its Activity is 12.19%.

Q: And the Activity [19]?
A: The Activity was “Active”.

Q: With COc1cc2c(cc1OCCCCCCN1CCN(C(=O)c3ccccc3NCc3ccncc3)CC1)N=C[C@@H]1CCCN1C2=O as the compound, how does the GI50 [1] read?
A: Its GI50 is 150 nM.

Q: And the GI50 [2]?
A: Its GI50 is 150 nM.

Q: And the GI50 [3]?
A: Its GI50 is 1900 nM.

Q: What about the GI50 [4] of the same compound?
A: Its GI50 is 2600 nM.

Q: And the GI50 [7]?
A: The GI50 was 2200 nM.

Q: And the GI50 [10]?
A: Its GI50 is 25000 nM.

Q: What about the GI50 [11] of the same compound?
A: Its GI50 is 1800 nM.

Q: What about the GI50 [14] of the same compound?
A: Its GI50 is 170 nM.

Q: And the GI50 [15]?
A: The GI50 was 2000 nM.

Q: What about the GI50 [16] of the same compound?
A: Its GI50 is 180 nM.

Q: And the GI50 [17]?
A: Its GI50 is 190 nM.
